In ChEMBL document CHEMBL1140690, “5-((4-Aminopiperidin-1-yl)methyl)pyrrolotriazine dual inhibitors of EGFR and HER2 protein tyrosine kinases” (Bioorg Med Chem Lett, 2007):
The source made the active and inactive calls. No cut-off for these calls is given here.

How the values were obtained:
NCI-N87 [1] = assay: Antiproliferative activity against human N87 cells
[2] = biological target: Receptor tyrosine-protein kinase erbB-2 (Homo sapiens, UniProt P04626); assay: Inhibition of human recombinant HER2 expressed in insect Sf9 cells
Chain of Receptor tyrosine-protein kinase erbB-2 (P04626 whole entry): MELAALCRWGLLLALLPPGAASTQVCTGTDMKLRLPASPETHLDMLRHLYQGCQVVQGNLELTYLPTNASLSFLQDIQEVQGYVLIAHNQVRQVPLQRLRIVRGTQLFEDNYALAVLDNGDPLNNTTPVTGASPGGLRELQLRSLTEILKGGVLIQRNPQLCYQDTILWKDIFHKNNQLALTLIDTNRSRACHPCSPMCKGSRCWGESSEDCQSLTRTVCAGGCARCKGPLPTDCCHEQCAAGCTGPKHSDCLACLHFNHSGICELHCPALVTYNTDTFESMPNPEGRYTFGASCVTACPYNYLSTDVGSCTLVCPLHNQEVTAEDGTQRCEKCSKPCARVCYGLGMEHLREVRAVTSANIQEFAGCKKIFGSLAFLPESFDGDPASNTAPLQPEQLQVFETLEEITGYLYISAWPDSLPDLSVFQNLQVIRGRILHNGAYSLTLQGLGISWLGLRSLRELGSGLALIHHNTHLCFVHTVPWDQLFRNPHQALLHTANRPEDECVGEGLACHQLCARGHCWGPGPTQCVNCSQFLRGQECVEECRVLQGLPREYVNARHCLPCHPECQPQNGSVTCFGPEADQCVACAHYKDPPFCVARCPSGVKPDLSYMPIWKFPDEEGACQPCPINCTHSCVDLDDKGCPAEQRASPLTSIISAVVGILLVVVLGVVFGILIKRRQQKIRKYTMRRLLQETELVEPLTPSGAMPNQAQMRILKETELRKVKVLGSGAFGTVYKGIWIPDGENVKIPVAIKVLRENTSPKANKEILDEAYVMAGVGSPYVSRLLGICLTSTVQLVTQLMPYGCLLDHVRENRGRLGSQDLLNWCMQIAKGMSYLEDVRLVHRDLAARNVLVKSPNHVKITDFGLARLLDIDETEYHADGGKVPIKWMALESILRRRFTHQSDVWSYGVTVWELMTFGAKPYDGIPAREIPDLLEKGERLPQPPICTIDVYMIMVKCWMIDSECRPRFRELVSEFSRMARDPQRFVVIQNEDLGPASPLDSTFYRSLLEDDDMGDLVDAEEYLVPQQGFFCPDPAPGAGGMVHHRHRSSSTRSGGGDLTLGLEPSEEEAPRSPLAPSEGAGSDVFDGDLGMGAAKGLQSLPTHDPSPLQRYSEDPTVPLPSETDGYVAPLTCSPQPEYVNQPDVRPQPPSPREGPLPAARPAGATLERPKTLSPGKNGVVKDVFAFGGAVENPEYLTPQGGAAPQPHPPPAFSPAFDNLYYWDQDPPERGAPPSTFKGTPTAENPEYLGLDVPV

[3] = biological target: Epidermal growth factor receptor (Homo sapiens, UniProt P00533); assay: Inhibition of human recombinant EGFR expressed in insect Sf9 cells
Chain of Epidermal growth factor receptor (P00533 whole entry): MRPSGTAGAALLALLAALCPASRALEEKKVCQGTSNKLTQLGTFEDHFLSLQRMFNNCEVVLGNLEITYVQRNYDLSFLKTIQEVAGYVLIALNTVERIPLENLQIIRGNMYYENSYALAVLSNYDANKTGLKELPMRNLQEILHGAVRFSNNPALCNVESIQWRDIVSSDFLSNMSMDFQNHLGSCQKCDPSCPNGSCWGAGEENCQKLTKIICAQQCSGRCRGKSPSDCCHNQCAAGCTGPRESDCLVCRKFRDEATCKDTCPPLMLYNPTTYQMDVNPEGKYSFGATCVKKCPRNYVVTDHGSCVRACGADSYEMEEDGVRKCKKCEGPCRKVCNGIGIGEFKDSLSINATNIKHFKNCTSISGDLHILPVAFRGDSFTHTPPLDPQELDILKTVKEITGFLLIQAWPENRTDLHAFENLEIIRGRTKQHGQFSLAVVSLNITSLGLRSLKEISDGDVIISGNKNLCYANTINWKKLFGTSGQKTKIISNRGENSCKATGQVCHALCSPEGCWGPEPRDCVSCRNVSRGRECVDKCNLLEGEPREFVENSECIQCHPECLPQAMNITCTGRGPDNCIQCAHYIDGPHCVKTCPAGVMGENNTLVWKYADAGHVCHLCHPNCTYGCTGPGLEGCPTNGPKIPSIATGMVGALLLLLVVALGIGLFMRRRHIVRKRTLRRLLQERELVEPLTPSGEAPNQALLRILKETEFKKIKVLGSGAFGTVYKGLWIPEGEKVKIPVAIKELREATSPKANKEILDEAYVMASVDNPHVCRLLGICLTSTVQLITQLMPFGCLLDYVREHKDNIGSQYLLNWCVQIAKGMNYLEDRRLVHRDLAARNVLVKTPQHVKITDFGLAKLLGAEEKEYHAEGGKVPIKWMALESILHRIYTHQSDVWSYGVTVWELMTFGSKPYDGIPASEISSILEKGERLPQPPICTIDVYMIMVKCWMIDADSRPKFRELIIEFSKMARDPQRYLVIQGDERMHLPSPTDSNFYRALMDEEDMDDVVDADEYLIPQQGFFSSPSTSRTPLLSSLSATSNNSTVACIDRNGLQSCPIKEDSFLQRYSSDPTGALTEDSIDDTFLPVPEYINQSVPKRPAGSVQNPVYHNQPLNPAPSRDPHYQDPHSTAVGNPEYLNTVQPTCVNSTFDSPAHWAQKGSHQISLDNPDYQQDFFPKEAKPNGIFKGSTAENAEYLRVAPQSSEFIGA

HT-29 = assay: Antiproliferative activity against human HT29 cells; type: functional, cell-based
Summary of the method: (§1)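 HT29 (colon carcinoma) and A2780 (ovarian carcinoma) lines, stated not to rely on EGFR or HER2 signalling, serve as counter-screen lines; proliferation IC50 reported.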

A2780 = assay: Antiproliferative activity against human A2780 cells; type: functional, cell-based; summary of the method: as §1
Liver = assay: Metabolic stability in mouse liver microsomes at 3 uM after 10 mins in presence of NADPH; type: ADME, Microsome
Summary of the method: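 Mouse liver microsomes with NADPH; compound at 3 µM, incubated 10 min; metabolic rate expressed as nmol/min/mg protein.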

[4] = AUC (0 to 4 hrs) in BALB/c mouse at 50 mg/kg, po after 4 hrs; type: ADME, organism-based; set-up: time < 4 hr, dose 50 mg/kg, route oral; details: plasma
[5] = Drug level in BALB/c mouse plasma at 50 mg/kg, po after 4 hrs; type: ADME, organism-based; set-up: dose 50 mg/kg, route oral
Summary of the method: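 Single oral 50 mg/kg dose in Tween 80/PEG400/water (10/40/50, v/v/v) to three male Balb/C mice; plasma concentration at 4 h averaged, AUC0–4h also derived.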

NCI-N87 [6] = assay: Antitumor activity against human N87 cells xenografted in athymic mouse at 240 mg/kg, sc QD after 21 days; type: functional; details: 504 h
GEO = assay: Antitumor activity against human GEO cells xenografted in athymic mouse at 180 mg/kg, sc QD after 10 days; type: functional, organism-based; set-up: dose 180 mg/kg
NCI-N87 [7] = assay: Antitumor activity against human N87 cells xenografted in athymic mouse at 180 mg/kg, po QD after 21 days; details: 504 h; for minimal effective dose at 180 mg/kg: read-out: MED
HT29 = assay: Antiproliferative activity against human HT29 cells
[8] = Antitumor activity against human GEO cells xenografted in athymic mouse at 135 mg/kg, sc BID after 14 days; type: functional; details: 336 h, route subcutaneous
[9] = Antitumor activity against human GEO cells xenografted in athymic mouse at 240 mg/kg, […] after 10 days; type: functional; details: sc, 240 h
Summary of the method: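 Established subcutaneous GEO human colon carcinoma xenografts in athymic mice. Compound given orally once daily for 10 days (QD × 10) in Tween 80–PEG400–water (10/40/50).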

[10] = Antitumor activity against human GEO cells xenografted in athymic mouse at 120 mg/kg, sc QD after 10 days
[11] = Inhibition of PKA; set-up: species or system Homo sapiens
Summary of the method: (§2)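 Kinase panel IC50s, each reported as the mean of at least three determinations.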

[12] = biological target: Tyrosine-protein kinase Lck (Homo sapiens, UniProt P06239); assay: Inhibition of LCK
Chain of Tyrosine-protein kinase Lck (P06239 whole entry): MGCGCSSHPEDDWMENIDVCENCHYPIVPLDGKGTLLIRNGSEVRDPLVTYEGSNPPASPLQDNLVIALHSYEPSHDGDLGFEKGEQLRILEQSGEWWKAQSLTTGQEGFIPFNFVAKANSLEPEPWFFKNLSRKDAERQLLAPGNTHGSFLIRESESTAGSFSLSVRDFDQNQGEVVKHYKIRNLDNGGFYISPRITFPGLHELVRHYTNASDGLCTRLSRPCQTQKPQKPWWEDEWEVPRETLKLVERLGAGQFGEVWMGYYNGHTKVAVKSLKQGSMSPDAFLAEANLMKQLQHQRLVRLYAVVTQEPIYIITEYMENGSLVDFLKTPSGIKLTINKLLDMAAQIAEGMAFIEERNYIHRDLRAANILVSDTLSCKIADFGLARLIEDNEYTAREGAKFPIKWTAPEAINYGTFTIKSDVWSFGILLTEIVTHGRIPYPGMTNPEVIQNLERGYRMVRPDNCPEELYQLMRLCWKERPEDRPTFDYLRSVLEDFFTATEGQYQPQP

MAP kinase p38 = MAP kinase p38 (Homo sapiens, UniProt O15264+Q15759+Q16539+P53778); assay: Inhibition of p38; type: protein assay
Summary of the method: (§3)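 Selectivity-panel kinase assays against each named kinase. IC50 reported as the mean of at least three determinations.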

[13] = biological target: Vascular endothelial growth factor receptor 2 (Homo sapiens, UniProt P35968); assay: Inhibition of VEGFR2; summary of the method: as §3
Protein kinase C (PKC) = assay: Inhibition of PKC; set-up: species or system Homo sapiens; summary of the method: as §2
CDK2/Cyclin E1 = CDK2/Cyclin E1 (Homo sapiens, UniProt P24941); assay: Inhibition of CDK2; summary of the method: as §3
[14] = biological target: Hepatocyte growth factor receptor (Homo sapiens, UniProt P08581); assay: Inhibition of Met; summary of the method: as §3
Chain of Hepatocyte growth factor receptor (P08581 whole entry): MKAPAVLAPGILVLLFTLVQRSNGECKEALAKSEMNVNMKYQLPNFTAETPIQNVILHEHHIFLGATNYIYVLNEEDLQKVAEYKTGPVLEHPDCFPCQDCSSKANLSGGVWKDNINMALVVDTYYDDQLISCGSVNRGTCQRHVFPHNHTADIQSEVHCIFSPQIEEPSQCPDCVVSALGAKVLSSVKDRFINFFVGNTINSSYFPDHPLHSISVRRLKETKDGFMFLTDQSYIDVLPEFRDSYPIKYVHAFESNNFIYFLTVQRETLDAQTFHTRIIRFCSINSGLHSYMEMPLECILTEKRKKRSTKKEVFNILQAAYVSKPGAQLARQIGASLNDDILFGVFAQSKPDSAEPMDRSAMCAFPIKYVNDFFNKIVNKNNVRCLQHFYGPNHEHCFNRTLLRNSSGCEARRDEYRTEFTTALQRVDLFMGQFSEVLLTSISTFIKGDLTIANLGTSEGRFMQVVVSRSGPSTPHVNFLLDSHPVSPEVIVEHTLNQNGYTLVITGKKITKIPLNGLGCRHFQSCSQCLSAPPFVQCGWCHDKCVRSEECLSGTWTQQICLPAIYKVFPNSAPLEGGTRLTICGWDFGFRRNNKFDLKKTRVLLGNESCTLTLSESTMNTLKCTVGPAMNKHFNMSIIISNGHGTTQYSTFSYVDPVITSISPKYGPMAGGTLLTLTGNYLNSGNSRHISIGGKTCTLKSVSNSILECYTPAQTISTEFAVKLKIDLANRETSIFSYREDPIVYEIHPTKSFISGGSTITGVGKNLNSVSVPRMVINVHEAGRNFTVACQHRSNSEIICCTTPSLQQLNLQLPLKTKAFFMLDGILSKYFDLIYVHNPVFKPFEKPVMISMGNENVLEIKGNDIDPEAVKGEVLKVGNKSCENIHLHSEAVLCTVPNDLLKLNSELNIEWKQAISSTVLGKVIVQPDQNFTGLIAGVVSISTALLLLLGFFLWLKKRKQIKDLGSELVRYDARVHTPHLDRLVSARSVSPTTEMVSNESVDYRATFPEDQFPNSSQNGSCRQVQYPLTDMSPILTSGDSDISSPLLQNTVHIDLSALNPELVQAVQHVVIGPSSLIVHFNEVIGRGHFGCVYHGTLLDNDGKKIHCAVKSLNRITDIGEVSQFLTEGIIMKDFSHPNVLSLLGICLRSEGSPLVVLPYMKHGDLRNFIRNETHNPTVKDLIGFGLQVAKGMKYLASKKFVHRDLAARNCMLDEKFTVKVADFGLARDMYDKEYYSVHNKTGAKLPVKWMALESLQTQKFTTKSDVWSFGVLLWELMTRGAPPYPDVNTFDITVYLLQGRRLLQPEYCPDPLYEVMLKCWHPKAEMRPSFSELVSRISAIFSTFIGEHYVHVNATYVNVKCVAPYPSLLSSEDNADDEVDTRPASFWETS

SMILES | IC50 [2] [nM] | IC50 [3] [nM] | IC50 (HT-29) [µM] | IC50 (A2780) [µM] | AUC(0-t) at 4 h [4] [µM·h] | concentration at 4 h [5] [µM] | IC50 (NCI-N87 [1]) [nM] | further results
Fc1cccc(Cn2ncc3cc(Nc4ncnn5ccc(CNC6CCNCC6)c45)ccc32)c1 | 76 | 110 | 5 | 5 | – | – | 1150 | –
N[C@H]1CCN(Cc2ccn3ncnc(Nc4ccc5c(cnn5Cc5cccc(F)c5)c4)c23)C1 | 52 | 50 | 6.5 | 6.5 | – | – | 810 | –
NC1CCN(Cc2ccn3ncnc(Nc4ccc(OCc5cccnc5)c(Cl)c4)c23)CC1 | 36 | 150 | 2.7 | 2.7 | 30 | 7.5 | 230 | –
Fc1cccc(COc2ccc(Nc3ncnn4ccc(CN5CCCNCC5)c34)cc2Cl)c1 | 41 | 48 | – | – | – | – | 600 | –
NC1CCN(Cc2ccn3ncnc(Nc4ccc5c(cnn5Cc5ccncc5)c4)c23)CC1 | 190 | 530 | > 5 | > 5 | – | – | 470 | –
O=C(CO)NC1CCN(Cc2ccn3ncnc(Nc4ccc5c(cnn5Cc5cccc(F)c5)c4)c23)CC1 | 120 | 110 | 9.5 | 9.5 | – | – | 310 | –
CC1(N)CCN(Cc2ccn3ncnc(Nc4ccc5c(cnn5Cc5cccc(F)c5)c4)c23)CC1 | 43 | 50 | 6.1 | – | – | – | 70 | IC50 (HT29): 6.1 µM
Fc1cccc(Cn2ncc3cc(Nc4ncnn5ccc(CN6CCCNCC6)c45)ccc32)c1 | – | – | 3.6 | 3.6 | – | – | 110 | inhibition in vivo at 135 mg/kg ([8]; dose 135 mg/kg): 78%; minimal effective dose ([8]; read-out: MED): 90 mg/kg; inhibition in vivo at 180 mg/kg (NCI-N87 [7]): 121%; minimal effective dose at 180 mg/kg (NCI-N87 [7]): 90 mg/kg
CN(C)C1CCN(Cc2ccn3ncnc(Nc4ccc5c(cnn5Cc5cccc(F)c5)c4)c23)CC1 | 110 | 100 | 7.6 | 7.6 | – | – | 450 | –
CS(=O)(=O)CCNC1CCN(Cc2ccn3ncnc(Nc4ccc5c(cnn5Cc5cccc(F)c5)c4)c23)CC1 | 190 | 200 | – | – | – | – | 700 | –
CNC1CCN(Cc2ccn3ncnc(Nc4ccc5c(cnn5Cc5cccc(F)c5)c4)c23)CC1 | 54 | 63 | 7.3 | 7.3 | – | – | 78 | –
COc1cn2ncnc(Nc3ccc4c(cnn4Cc4cccc(F)c4)c3)c2c1CN1CCCNCC1 | 170 | 190 | – | – | – | – | 3700 | –
NC1CCN(Cc2ccn3ncnc(Nc4ccc5c(cnn5Cc5cccc(F)c5)c4)c23)CC1 | 23 | 35 | 4.3 | – | 14 | 2.7 | 35 | inhibition in vivo at 240 mg/kg [9]: 85%; MED [10]: 120 mg/kg; metabolic rate (Liver): 0.05 nmol/min/mg; IC50 [11]: > 50 µM; IC50 [12]: 710 nM; IC50 (MAP kinase p38): > 50 µM; IC50 [13]: 480 nM; IC50 (Protein kinase C (PKC)): 2.2 µM; IC50 (CDK2/Cyclin E1): 1900 nM; IC50 [14]: 3.9 µM; IC50 (HT29): 4.3 µM; inhibition in vivo at 180 mg/kg (NCI-N87 [7]): 133%; minimal effective dose at 180 mg/kg (NCI-N87 [7]): 60 mg/kg
N[C@@H]1CCN(Cc2ccn3ncnc(Nc4ccc5c(cnn5Cc5cccc(F)c5)c4)c23)C1 | 70 | 60 | 3.9 | 3.9 | – | – | 830 | –
NCC1CCN(Cc2ccn3ncnc(Nc4ccc5c(cnn5Cc5cccc(F)c5)c4)c23)CC1 | 38 | 35 | 2.9 | 2.9 | – | – | 140 | –
Fc1cccc(Cn2ncc3cc(Nc4ncnn5ccc(COC[C@@H]6CNCCO6)c45)ccc32)c1 | – | – | 8.7 | – | – | – | – | IC50 [11]: > 50 µM
COc1cn2ncnc(Nc3ccc4c(cnn4Cc4cccc(F)c4)c3)c2c1CN1CCC(N)CC1 | 43 | 40 | – | – | – | – | 430 | –
CC(=O)NC1CCN(Cc2ccn3ncnc(Nc4ccc5c(cnn5Cc5cccc(F)c5)c4)c23)CC1 | 180 | 380 | > 10 | – | – | – | 290 | IC50 (HT29): > 10 µM
Cc1cncc(COc2ccc(Nc3ncnn4ccc(CN5CCC(N)CC5)c34)cc2Cl)c1 | 60 | – | 3.5 | 3.5 | 7.8 | 1.8 | 180 | metabolic rate (Liver): 0 nmol/min/mg

Continued by falling IC50 [2], values first:

IC50 [2] [nM] | IC50 [3] [nM] | IC50 (HT-29) [µM] | IC50 (A2780) [µM] | AUC(0-t) at 4 h [4] [µM·h] | concentration at 4 h [5] [µM] | SMILES | IC50 (NCI-N87 [1]) [nM] | further results
35 | 47 | > 10 | > 10 | 3.6 | 1.6 | NC1CCN(Cc2ccn3ncnc(Nc4ccc5c(cnn5Cc5ccccn5)c4)c23)CC1 | 120 | metabolic rate (Liver): 0.01 nmol/min/mg
34 | 190 | > 5 | > 5 | 22 | 4.5 | NC1CCN(Cc2ccn3ncnc(Nc4ccc5c(cnn5Cc5cccnc5)c4)c23)CC1 | 86 | metabolic rate (Liver): 0.01 nmol/min/mg
32 | 38 | – | – | – | – | NC1CCN(Cc2ccn3ncnc(Nc4ccc(OCc5cccc(F)c5)c(Cl)c4)c23)CC1 | 83 | –
31 | – | 5.4 | 5.4 | – | – | OCCNC1CCN(Cc2ccn3ncnc(Nc4ccc5c(cnn5Cc5cccc(F)c5)c4)c23)CC1 | 73 | –
26 | 32 | 3.5 | 3.5 | 21 | 6.3 | NC1CCN(Cc2ccn3ncnc(Nc4ccc(OCc5cnccn5)c(Cl)c4)c23)CC1 | 72 | metabolic rate (Liver): 0.12 nmol/min/mg; Activity (GEO): inactive; inhibition in vivo at 180 mg/kg (NCI-N87 [7]): 63%; minimal effective dose at 180 mg/kg (NCI-N87 [7]): 180 mg/kg
22 | 36 | 2 | 2 | 13 | 3.7 | NC1CCN(Cc2ccn3ncnc(Nc4ccc(OCc5ccccn5)c(Cl)c4)c23)CC1 | 58 | metabolic rate (Liver): 0.04 nmol/min/mg; inhibition in vivo at 240 mg/kg (NCI-N87 [6]; dose 240 mg/kg): 110%; minimal effective dose (NCI-N87 [6]; read-out: MED): 120 mg/kg
18 | 70 | > 5 | > 5 | 15 | 3.9 | NC1CCN(Cc2ccn3ncnc(Nc4ccc(OCc5cccc[n+]5[O-])c(Cl)c4)c23)CC1 | 110 | metabolic rate (Liver): 0 nmol/min/mg; Activity (GEO): inactive
13 | 19 | > 5 | > 5 | 9.9 | 1.3 | Cc1cncc(Cn2ncc3cc(Nc4ncnn5ccc(CN6CCC(N)CC6)c45)ccc32)c1 | 36 | metabolic rate (Liver): 0.06 nmol/min/mg; Activity (GEO): inactive; inhibition in vivo at 180 mg/kg (NCI-N87 [7]): 89%; minimal effective dose at 180 mg/kg (NCI-N87 [7]): 120 mg/kg
